Measurements taken from ChEMBL document CHEMBL1145069, “Stereospecific synthesis of 5-substituted 2-bisarylthiocyclopentane carboxylic acids as specific matrix metalloproteinase inhibitors” (J Med Chem, 2003).
Values joined by “and” are separate entries in the source; they are usually repeats but may differ in a detail not shown here. Identical values can stand only once.

What was measured:
[1] = target: Matrix metalloproteinase-9 (Homo sapiens, UniProt P14780); test: Inhibitory activity against matrix metalloprotease-9 (MMP9)
[2] = target: 72 kDa type IV collagenase (Homo sapiens, UniProt P08253); test: Inhibitory activity against matrix metalloprotease-2 (MMP2)
[3] = In vivo maximum plasma concentration was determined in mice after 5 mg/kg (iv) administration; assay type: ADME, organism-based; design: route intravenous, dose 5 mg/kg; conditions: mouse
[4] = In vivo maximum plasma concentration was determined in mice after 50 mg/kg (ip) administration; assay type: ADME, organism-based; design: route intraperitoneal, dose 50 mg/kg; conditions: mouse
[5] = In vivo maximum plasma concentration was determined in mice after 50 mg/kg (po) administration; assay type: ADME, organism-based; design: route oral, dose 50 mg/kg; conditions: mouse
Homo sapiens [6] = species on record: Homo sapiens; test: In vitro metabolic stability and first pass metabolism was evaluated in human hepatic microsomes; assay type: ADME, Liver
Homo sapiens [7] = species on record: Homo sapiens; test: In vitro absorption was measured in Caco-2 cell; assay type: ADME
[8] = Bioavailability in mouse (dose 50 mg/kg i.p.); assay type: ADME, organism-based; conditions: in vivo, ip
[9] = Bioavailability in mouse (dose 50 mg/kg p.o.); assay type: ADME, organism-based; conditions: in vivo, po
[10] = In vivo half life in mice after 5 mg/kg (iv) administration; assay type: ADME, organism-based; design: dose 5 mg/kg; conditions: mouse
Rattus norvegicus = species on record: Rattus norvegicus; test: In vitro metabolic stability and first pass metabolism was evaluated in rat hepatic microsomes; assay type: ADME, Liver
[11] = In vivo half life in mice after 50 mg/kg (ip) administration; assay type: ADME, organism-based; design: dose 50 mg/kg; conditions: mouse
[12] = In vivo half life in mice after 50 mg/kg (po) administration; assay type: ADME, organism-based; design: dose 50 mg/kg; conditions: mouse
Interstitial collagenase = target: T1, Interstitial collagenase (Homo sapiens, UniProt P03956); test: Inhibitory activity against matrix metalloprotease-1 (MMP1)
T1 sequence (P03956 whole entry): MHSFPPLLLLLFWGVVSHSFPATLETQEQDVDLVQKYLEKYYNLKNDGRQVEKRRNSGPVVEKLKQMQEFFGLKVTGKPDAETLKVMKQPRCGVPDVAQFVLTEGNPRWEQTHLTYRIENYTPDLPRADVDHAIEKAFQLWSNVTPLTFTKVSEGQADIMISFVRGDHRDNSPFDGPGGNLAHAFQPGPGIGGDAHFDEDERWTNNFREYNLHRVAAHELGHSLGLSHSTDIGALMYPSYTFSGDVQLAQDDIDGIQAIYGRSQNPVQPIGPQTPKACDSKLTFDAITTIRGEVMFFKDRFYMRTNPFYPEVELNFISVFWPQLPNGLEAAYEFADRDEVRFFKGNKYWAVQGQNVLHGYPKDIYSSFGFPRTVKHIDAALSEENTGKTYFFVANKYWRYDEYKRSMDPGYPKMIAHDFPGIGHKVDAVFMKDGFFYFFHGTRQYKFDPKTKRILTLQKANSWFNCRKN

Collagenase 3 = Collagenase 3 (Homo sapiens, UniProt P45452); test: Inhibitory activity against matrix metalloprotease-13 (MMP13)
Mus musculus [13] = test: Tested for antitumor activity in mice against B16F10 melanoma measured as reduction in number of metastases at 100 mg/kg (ip); assay type: functional
Summary of the method: (§1)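 B16-F10 cells passaged in vitro, then 2×10^5 cells per mouse injected into the tail vein of B6D2F1 mice in PBS with 0.5% foetal calf serum. 7 mice per group. Dosing i.p. or p.o. 1 h before inoculation, then daily for 3 days (four doses). Lungs collected on day 11 and fixed in Bouin's fluid. Metastases per lung (total and ≥1 mm) given as % of control mean.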

Mus musculus [14] = test: Tested for antitumor activity in mice against B16F10 melanoma measured as reduction in number of metastases at 100 mg/kg (po); assay type: functional; summary of the method: as §1
Mus musculus [15] = test: Tested for antitumor activity in mice against B16F10 melanoma measured as reduction in number of metastases at 200 mg/kg (ip); assay type: functional; summary of the method: as §1
Mus musculus [16] = test: Tested for antitumor activity in mice against B16F10 melanoma measured as reduction in number of metastases at 200 mg/kg (po); assay type: functional; summary of the method: as §1
Stromelysin-1 = Stromelysin-1 (Homo sapiens, UniProt P08254); test: Inhibitory activity against matrix metalloprotease-3 (MMP3)
Mus musculus [17] = test: Tested for antitumor activity in mice against B16F10 melanoma measured as reduction in number of metastases at 25 mg/kg (ip); assay type: functional; summary of the method: as §1
Mus musculus [18] = test: Tested for antitumor activity in mice against B16F10 melanoma measured as reduction in number of metastases at 50 mg/kg (ip); assay type: functional; summary of the method: as §1
[19] = Bioavailability determined; assay type: ADME, organism-based; conditions: eutheria, in vivo

Sequence of Matrix metalloproteinase-9 (P14780 whole entry): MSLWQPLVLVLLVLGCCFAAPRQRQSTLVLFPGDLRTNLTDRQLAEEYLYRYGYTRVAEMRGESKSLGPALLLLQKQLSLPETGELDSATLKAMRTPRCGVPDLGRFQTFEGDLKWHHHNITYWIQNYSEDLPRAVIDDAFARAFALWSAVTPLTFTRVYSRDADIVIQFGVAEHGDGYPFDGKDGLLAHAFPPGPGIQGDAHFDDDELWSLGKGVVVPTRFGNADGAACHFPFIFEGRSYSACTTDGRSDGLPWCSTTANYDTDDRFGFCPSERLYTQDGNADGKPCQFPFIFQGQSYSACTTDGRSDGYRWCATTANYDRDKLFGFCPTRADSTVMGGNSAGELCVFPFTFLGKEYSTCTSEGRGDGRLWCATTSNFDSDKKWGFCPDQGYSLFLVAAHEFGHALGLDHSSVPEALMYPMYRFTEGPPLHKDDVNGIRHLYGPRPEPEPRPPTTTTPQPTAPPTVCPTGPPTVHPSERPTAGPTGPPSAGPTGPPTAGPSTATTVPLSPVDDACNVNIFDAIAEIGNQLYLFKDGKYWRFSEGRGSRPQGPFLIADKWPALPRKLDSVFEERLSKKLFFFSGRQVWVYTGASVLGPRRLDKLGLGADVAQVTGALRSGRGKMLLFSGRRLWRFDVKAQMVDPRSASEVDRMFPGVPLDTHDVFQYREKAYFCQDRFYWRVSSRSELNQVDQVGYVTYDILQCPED
Sequence of 72 kDa type IV collagenase (P08253 whole entry): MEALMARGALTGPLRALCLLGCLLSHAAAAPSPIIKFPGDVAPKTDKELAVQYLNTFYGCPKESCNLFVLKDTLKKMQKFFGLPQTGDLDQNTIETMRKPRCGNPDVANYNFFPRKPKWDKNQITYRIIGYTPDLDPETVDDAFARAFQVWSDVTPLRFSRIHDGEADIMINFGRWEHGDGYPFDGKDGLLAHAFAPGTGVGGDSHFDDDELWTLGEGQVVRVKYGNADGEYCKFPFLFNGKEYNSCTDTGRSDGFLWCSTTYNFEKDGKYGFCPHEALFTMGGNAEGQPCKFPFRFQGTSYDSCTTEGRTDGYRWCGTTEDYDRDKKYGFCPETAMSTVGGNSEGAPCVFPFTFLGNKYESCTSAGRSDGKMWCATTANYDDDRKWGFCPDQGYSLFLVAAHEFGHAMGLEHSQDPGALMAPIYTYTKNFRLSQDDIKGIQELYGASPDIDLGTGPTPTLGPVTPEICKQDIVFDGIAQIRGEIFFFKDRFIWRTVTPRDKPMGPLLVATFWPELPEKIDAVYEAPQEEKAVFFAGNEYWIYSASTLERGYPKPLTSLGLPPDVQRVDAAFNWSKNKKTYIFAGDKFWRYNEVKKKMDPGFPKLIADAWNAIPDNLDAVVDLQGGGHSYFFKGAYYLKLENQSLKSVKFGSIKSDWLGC
Sequence of Stromelysin-1 (P08254 whole entry): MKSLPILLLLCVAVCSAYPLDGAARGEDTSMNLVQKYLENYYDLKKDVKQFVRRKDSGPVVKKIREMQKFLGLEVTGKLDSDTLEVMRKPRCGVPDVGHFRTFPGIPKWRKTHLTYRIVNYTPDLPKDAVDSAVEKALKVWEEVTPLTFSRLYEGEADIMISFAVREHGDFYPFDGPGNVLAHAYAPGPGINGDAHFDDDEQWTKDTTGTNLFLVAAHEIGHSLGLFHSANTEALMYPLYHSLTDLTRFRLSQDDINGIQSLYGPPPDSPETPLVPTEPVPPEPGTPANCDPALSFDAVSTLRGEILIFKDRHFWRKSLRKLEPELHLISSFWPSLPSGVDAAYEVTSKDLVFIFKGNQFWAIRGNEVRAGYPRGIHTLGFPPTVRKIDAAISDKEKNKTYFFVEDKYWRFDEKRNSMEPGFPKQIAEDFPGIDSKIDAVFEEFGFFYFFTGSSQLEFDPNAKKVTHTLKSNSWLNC

| Compound | IC50 [1] | IC50 [2] | IC50 (Interstitial collagenase) | IC50 (Collagenase 3) | IC50 (Stromelysin-1) | further results |
| --- | --- | --- | --- | --- | --- | --- |
| CN1C(=O)N(C[C@H](C(=O)NO)[C@@H](CC2CCCC2)C(=O)N2CCCCC2)C(=O)C1(C)C | 58 nM | 154 nM | – | – | – | – |
| O=C(O)[C@H]1[C@H](CN2C(=O)c3ccccc3C2=O)CC[C@@H]1SCCc1ccc(-c2ccc(F)cc2)cc1 | 26 nM | 62 nM | 6 µM | 248 nM | 60 nM | Cmax [3]: 40000 ng/mL; Cmax [4]: 130 µg/mL; Cmax [5]: 107 µg/mL; MF (Homo sapiens [6]): 62%; Absorption (Homo sapiens [7]): 90%; bioavailability [8]: 100%; bioavailability [9]: 93%; half-life [10]: 210 min; MF (Rattus norvegicus): 55%; half-life [11]: 240 min; half-life [12]: 240 min; No. of metastases (Mus musculus [13]): 32.5; No. of metastases (Mus musculus [14]): 72; No. of metastases (Mus musculus [15]): 24.5; No. of metastases (Mus musculus [16]): 68 |
| O=C(O)[C@H]1[C@H](CN2C(=O)c3ccccc3C2=O)CC[C@@H]1SCc1ccc(-c2ccccc2)cc1 | 3800 nM | 2800 nM | > 100 µM | 15 nM | 3000 nM | – |
| O=C(O)[C@H]1[C@H](Cn2nnc3ccccc3c2=O)CC[C@@H]1Sc1ccc(-c2nc3ccccc3s2)cc1 | 661 nM | 829 nM | > 1 µM | 417 nM | 8000 nM | – |
| O=C(O)[C@H]1[C@H](Cn2nnc3ccccc3c2=O)CC[C@@H]1Sc1ccc(-c2nccs2)cc1 | > 6000 nM | > 8000 nM | > 100 µM | > 100000 nM | > 100000 nM | – |
| O=C(O)[C@H]1[C@H](Cn2nnc3ccccc3c2=O)CC[C@@H]1Sc1ccc(-c2ccncc2)cc1 | 341 nM | 176 nM | > 36 µM | 275 nM | 1200 nM | – |
| O=C(O)[C@H]1[C@H](Cn2nnc3ccccc3c2=O)CC[C@@H]1Sc1ccc(-c2ccc(Cl)cc2)cc1 | – | – | > 100 µM and 12 µM | – | – | Cmax [3]: 40000 ng/mL; Cmax [4]: 203 µg/mL; Cmax [5]: 93 µg/mL; MF (Homo sapiens [6]): 100%; Absorption (Homo sapiens [7]): 95%; bioavailability [8]: 100%; bioavailability [9]: 69%; half-life [10]: 204 min; MF (Rattus norvegicus): 74%; half-life [11]: 240 min; half-life [12]: 180 min; No. of metastases (Mus musculus [13]): 30; No. of metastases (Mus musculus [14]): 70; No. of metastases (Mus musculus [16]): 74.5; No. of metastases (Mus musculus [17]): 45; No. of metastases (Mus musculus [18]): 39 |
| O=C(NO)C(CCn1nnc2ccccc2c1=O)CSc1ccc(-c2ccc(Cl)cc2)cc1 (stereo not given) | 0.5 nM | 0.06 nM | > 10 µM | 1.2 nM | 10 nM | bioavailability [19]: < 30% |
| O=C(O)[C@H]1[C@H](CN2C(=O)c3ccccc3S2(=O)=O)CC[C@@H]1Sc1ccc(-c2ccc(Cl)cc2)cc1 | 35 nM | 13 nM | 2.1 µM | 80 nM | 474 nM | – |
| CC1(C)NC(=O)N(C[C@@H]2CC[C@H](Sc3ccc(-c4ccc(Cl)cc4)cc3)[C@H]2C(=O)O)C1=O | 3300 nM | 572 nM | 70 µM | 3.1 nM | 9400 nM | – |
| O=C(O)[C@H]1[C@H](CN2C(=O)c3ccccc3C2=O)CC[C@@H]1SCCc1ccc(-c2ccccc2)cc1 | 12 nM | 46 nM | 45 µM | 162 nM | 26 nM | – |
| O=C(O)[C@H]1[C@H](CN2C(=O)c3ccccc3C2=O)CC[C@@H]1Sc1ccc(-c2ccccc2)cc1 | 76 nM | 24 nM | 0.093 µM | 66 nM | 278 nM | – |
| O=C(O)[C@H]1[C@H](CN2NNc3ccsc3C2=O)CC[C@@H]1Sc1ccc(-c2ccc(Cl)cc2)cc1 | 62 nM | 20 nM | 4.4 µM | 133 nM | 216 nM | – |
| O=C(O)[C@H]1[C@H](Cn2nc3n(c2=O)CCCCC3)CC[C@@H]1Sc1ccc(-c2ccc(Cl)cc2)cc1 | 3800 nM | 1700 nM | > 10 µM | 5.1 nM | 18000 nM | – |
